Data: ChEMBL document CHEMBL1157439, “Novel benzimidazole derivatives as selective CB2 agonists” (Bioorg Med Chem Lett, 2008)

What was measured:
Cannabinoid receptor 2 [1] = target: T1, Cannabinoid receptor 2 (Homo sapiens, UniProt P34972); experiment: Agonist activity at cloned human CB2 receptor in Sf9 cells assessed by [35S]GTPgammaS binding assay relative to delta9-THC; type: functional
Cannabinoid receptor 1 = Cannabinoid receptor 1 (Homo sapiens, UniProt P21554); experiment: Displacement of [3H]CP-55940 from human CB1 receptor
Cannabinoid receptor 2 [2] = target: T1, Cannabinoid receptor 2; experiment: Agonist activity at cloned human CB2 receptor in Sf9 cells assessed as stimulation of [35S]GTPgammaS binding assay; type: functional
In short: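 Sf9 membranes carrying cloned human CB2, in 50 mM Hepes, 20 mM NaOH, 100 mM NaCl, 1 mM EDTA, 5 mM MgCl2, 0.1% BSA plus GDP, pH 7.4. 10-point dose–response with [35S]GTPγS (~130,000 dpm/well), 1 h, room temperature. Filtered and washed (Tris/MgCl2/NaCl pH 7.4, 4 °C), then scintillation counted.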

Cannabinoid receptor 2 [3] = target: T1, Cannabinoid receptor 2; experiment: Displacement of [3H]CP-55940 from human CB2 receptor

T1 sequence (P34972 whole entry): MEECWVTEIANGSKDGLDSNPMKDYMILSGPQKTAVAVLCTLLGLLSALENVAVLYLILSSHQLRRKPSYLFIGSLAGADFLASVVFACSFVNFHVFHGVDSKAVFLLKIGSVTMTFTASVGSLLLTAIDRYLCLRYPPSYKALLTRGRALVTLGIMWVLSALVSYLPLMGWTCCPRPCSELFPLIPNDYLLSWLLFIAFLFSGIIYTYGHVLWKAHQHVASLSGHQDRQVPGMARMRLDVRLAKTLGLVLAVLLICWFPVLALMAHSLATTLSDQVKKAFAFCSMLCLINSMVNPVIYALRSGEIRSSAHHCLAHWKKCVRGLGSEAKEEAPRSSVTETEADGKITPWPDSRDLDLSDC
Sequence of Cannabinoid receptor 1 (P21554 whole entry): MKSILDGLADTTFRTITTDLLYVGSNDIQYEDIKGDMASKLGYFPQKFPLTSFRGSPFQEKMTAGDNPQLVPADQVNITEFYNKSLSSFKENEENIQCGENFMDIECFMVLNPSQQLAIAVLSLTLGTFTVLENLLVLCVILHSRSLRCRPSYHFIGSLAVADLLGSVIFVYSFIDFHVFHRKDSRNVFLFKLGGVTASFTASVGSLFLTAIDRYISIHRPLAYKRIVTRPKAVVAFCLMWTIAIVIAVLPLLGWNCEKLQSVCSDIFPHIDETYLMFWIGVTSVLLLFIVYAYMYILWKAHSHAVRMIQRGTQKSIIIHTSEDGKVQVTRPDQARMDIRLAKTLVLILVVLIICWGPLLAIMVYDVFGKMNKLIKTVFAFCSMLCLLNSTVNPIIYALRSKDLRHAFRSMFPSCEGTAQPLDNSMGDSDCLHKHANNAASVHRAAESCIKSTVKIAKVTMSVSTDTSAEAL

SMILES | Emax (Cannabinoid receptor 2 [1]) | Ki (Cannabinoid receptor 1) | EC50 (Cannabinoid receptor 2 [2]) | Ki (Cannabinoid receptor 2 [3])
CCNC(=O)c1ccc2c(c1)nc(Cc1ccc(OCC)cc1)n2CC1CC1 | 53% | > 5000 nM | 52 nM | 63 nM
CCOc1ccc(Cc2nc3cc(N(C)C(C)=O)ccc3n2CC2CC2)cc1 | – | > 5000 nM | – | 1350 nM
CCOc1ccc(Cc2nc3cc(C(=O)N(CC)CC)ccc3n2CC2CC2)cc1 | 68% | > 5000 nM | 2.1 nM | 4.1 nM
CCOc1ccc(Cc2nc3cc(C(=O)N(CC)CC)ccc3n2CC2CCCC2)cc1 | 79% | 491 nM | 0.7 nM | 1 nM
CCN(CC)C(=O)c1ccc2c(c1)nc(Cc1ccc(OC3CCC3)cc1)n2CCC(C)C | 73% | > 5000 nM | 24 nM | 44 nM
CCN(CC)C(=O)c1ccc2c(c1)nc(Cc1ccc(OC(C)C)cc1)n2CCC(C)C | 79% | 4680 nM | 2.4 nM | 4.5 nM
CCOc1ccc(Cc2nc3cc(C(=O)N(CC)CC)ccc3n2CCC(C)C)cc1 | 63% | > 5000 nM | – | –
CCOc1ccc(Cc2nc3cc(C(=O)N4CCCCC4)ccc3n2CC2CC2)cc1 | 45% | > 5000 nM | 3 nM | 6.9 nM
CCN(CC)C(=O)c1ccc2c(c1)nc(Cc1ccc(OC)cc1)n2CCC(C)C | 43% | > 5000 nM | 7.3 nM | 17 nM
CCOc1ccc(Cc2nc3cc(C(=O)N(CC)CC)ccc3n2CC2CC2)cn1 | – | > 5000 nM | – | –
CCOc1ccc(Cc2nc3cc(N(C)C(=O)NC(C)C)ccc3n2CC2CC2)cc1 | 51% | > 5000 nM | 6.4 nM | 5.7 nM
CCN(CC)C(=O)c1ccc2c(c1)nc(Cc1ccc(Oc3ccccc3)cc1)n2CCC(C)C | 66% | 2400 nM | 3.2 nM | 4.9 nM
CCCN(C)C(=O)c1ccc2c(c1)nc(Cc1ccc(OCC)cc1)n2CC1CC1 | 54% | > 5000 nM | 3.2 nM | 7.6 nM
CCOc1ccc(Cc2nc3cc(N(C)C(=O)N(C)C)ccc3n2CC2CC2)cc1 | 55% | > 5000 nM | 36 nM | 41 nM
CCOc1ccc(Cc2nc3cc(C(N)=O)ccc3n2CC2CC2)cc1 | – | > 5000 nM | – | > 5000 nM
CCOc1ccc(Cc2nc3cc(C(=O)N(CC)CC)ccc3n2CC2CCCCC2)cc1 | 79% | 110 nM | 0.52 nM | 3.7 nM
CCOc1ccc(Cc2nc3cc(C(=O)N(CC)CC)ccc3n2CC23CC4CC(CC(C4)C2)C3)cc1 | 81% | 406 nM | 1.3 nM | 2.8 nM
CCN(CC)C(=O)c1ccc2c(c1)nc(Cc1ccc(O)cc1)n2CCC(C)C | – | > 5000 nM | – | 799 nM
CCN(CC)C(=O)c1ccc2c(c1)nc(Cc1ccc(OC3CCCC3)cc1)n2CCC(C)C | 83% | > 5000 nM | 18 nM | 43 nM
CCOc1ccc(Cc2nc3cc(C(=O)N(CC)CC)ccc3n2Cc2cc[n+]([O-])cc2)cc1 | – | > 5000 nM | – | 588 nM
CCOc1ccc(C(O)c2nc3cc(C(=O)N(CC)CC)ccc3n2CCC(C)C)cc1 (stereo not drawn) | 70% | > 5000 nM | – | 57 nM
CCOc1ccc(Cc2nc3cc(C(=O)N(CC)CC)ccc3n2C[C@@H]2CCCO2)cc1 | 76% | > 5000 nM | 4.8 nM | 15 nM
CCOc1ccc(Cc2nc3cc(C(=O)N(CC)CC)ccc3n2C[C@H]2CCCO2)cc1 | 62% | > 5000 nM | 8.3 nM | 23 nM
